High-throughput results deposited in PubChem BioAssay by several laboratories.
ANO1 block: mouse TMEM16A channel inhibition, primary screen; Q8BHY3; HEK293 TMEM16A/YFP iodide influx fluorescence, ionomycin; 310,000 compounds, 1.2% hits; normalized B-score (activity score, 25-100; higher = stronger inhibition) at 10 µM;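 active = ratio plate-corrected score three or more library SD toward inhibition, starting fluorescence score within five deviations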;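 also: score derived from kinetic fluorescence span divided by baseline fluorescence per well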
Target sequence (Q8BHY3 whole entry, looked up): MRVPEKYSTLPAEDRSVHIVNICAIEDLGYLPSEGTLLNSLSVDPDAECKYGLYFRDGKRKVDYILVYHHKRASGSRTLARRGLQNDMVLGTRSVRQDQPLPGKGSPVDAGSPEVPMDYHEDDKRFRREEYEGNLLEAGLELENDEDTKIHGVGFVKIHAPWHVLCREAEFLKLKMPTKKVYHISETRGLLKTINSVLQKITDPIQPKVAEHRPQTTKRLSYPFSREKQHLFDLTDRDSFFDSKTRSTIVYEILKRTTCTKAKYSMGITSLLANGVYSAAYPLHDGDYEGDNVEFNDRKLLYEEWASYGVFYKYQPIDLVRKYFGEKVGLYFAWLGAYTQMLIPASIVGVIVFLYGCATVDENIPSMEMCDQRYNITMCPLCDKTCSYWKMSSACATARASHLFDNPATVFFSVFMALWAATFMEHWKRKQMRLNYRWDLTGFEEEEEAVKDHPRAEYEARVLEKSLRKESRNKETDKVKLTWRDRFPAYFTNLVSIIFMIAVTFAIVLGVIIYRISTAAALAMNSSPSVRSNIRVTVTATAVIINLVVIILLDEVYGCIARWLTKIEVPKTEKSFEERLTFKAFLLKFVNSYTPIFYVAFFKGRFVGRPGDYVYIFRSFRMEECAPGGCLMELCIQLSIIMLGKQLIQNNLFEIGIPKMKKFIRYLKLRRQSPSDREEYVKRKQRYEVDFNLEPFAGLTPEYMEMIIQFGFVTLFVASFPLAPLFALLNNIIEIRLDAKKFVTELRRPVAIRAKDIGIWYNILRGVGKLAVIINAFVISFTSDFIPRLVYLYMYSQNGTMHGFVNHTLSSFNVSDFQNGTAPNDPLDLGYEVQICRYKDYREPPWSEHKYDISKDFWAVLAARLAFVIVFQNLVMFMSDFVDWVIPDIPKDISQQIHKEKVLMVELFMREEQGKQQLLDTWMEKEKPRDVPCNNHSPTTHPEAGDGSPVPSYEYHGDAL
ANO1 activ: activators or potentiators of mouse TMEM16A chloride channel; Q8BHY3; HEK293 TMEM16A/YFP-H148Q/I152L, iodide quench fluorescence; stronger effect = lower value; B-score at 10 µM; 340,000 compounds, 0.3% hits;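 active = fluorescence-ratio B-score plate-corrected deviation score at least 3 library SD below zero, with starting fluorescence score within 5 deviations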;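 also: channel opened by trigger with iodide after compound preincubation; score built on the fluorescence ratio of max minus min over baseline; more negative score means more quench and so TMEM16A activation or potentiation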
CRFR2-BP ag: agonists of human CRF-binding protein/CRF-R2 receptor complex. 350,000 compounds, 0.46% hits. activation, % at 13.2 µM. HEK293 CRF-R2/CRF-BP, calcium dye fluorescence (FLIPR); percent of saturating CRF peptide response. AID 588473;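 active = activation of at least 50%, plus an integration ratio under a set limit after plate pattern correction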
CRFBP-R2 block: blocks CRF-induced signaling of the CRF-BP/CRF-R2 complex | HEK293 CRF-R2/CRF-BP, CRF-induced calcium fluorescence | inhibition, % at 11.8 µM | 350,000 compounds, 0.59% hits | AID 588475;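 active = inhibition of the ligand-induced calcium signal above about 50% at the single tested concentration, limit read from the data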
TAAR1 antag: antagonists of human TAAR1; 360,000 compounds, 1.5% hits; inhibition, % at 3 µM; CHO RD-HGA16 TAAR1, Fluo-8 calcium fluorescence, antagonist;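 active = inhibition above a per-plate cutoff, the mean inhibition of test compounds on that plate plus 3 SD, cut at about 49% in these data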
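Test system: hTAAR1-expressing CHO RD-HGA16 cells, Gα16-coupled; Probe or stimulus: EC80 β-phenethylamine stimulus; Compound dosing: single nominal final test compound concentration of 3 µM; Timing: 140 s kinetic read after compound, 140 s after agonist; Signal: Fluo-8 calcium-sensitive fluorescence; Measure: % inhibition of agonist calcium response; Controls: DMSO and EC80 PEA controls.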
TAAR1 agonist: human TAAR1 agonism; AID 624467; Q96RJ0; 360,000 compounds, 0.99% hits; activation, % at 3 µM; CHO RD-HGA16 TAAR1, Fluo-8 calcium fluorescence; vehicle wells 0%, saturating PEA agonist 100%;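 active = activation above the mean activation of all test compounds in the run plus 3 SD, cut at about 38% in these data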
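Repeats: no replicates (n 1) | Material: CHO-derived RD-HGA16 cells with stable Gα16 and human TAAR1 | Technique: Kinetic Fluo-8 calcium fluorescence | Schedule: 17-24 h seeding, 75 min 37 °C dye, 30 min RT | Evaluation: % activation from peak over basal fluorescence ratio, DMSO-to-PEA scaled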
TAAR1 ag confirm: confirmation of human TAAR1 agonists; shares compounds with TAAR1 agonist; CHO RD-HGA16 TAAR1, Fluo-8 calcium fluorescence; scaled: DMSO 0%, maximal phenethylamine 100%; activation, % at 3 µM; 2,400 compounds, 82% hits; AID 651783;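 active = activation above a cutoff set at the run's mean compound activation plus 3 SD, cut at about 39% in these data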
Ga16 ag counter: nonselective agonism, TAAR1 counter-screen | shares compounds with TAAR1 agonist | CHO-Ga16 parental, Fluo-8 calcium fluorescence; normalized to maximal ATP response, DMSO zero | activation, % at 3 µM | 2,400 compounds, 50% hits;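 active = activation above the run cutoff, the mean activation over all tested wells plus 3 SD, cut at about 12% in these data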
TAAR1 desensitize: human TAAR1 agonist that also desensitizes the receptor. shares compounds with TAAR1 agonist. CHO RD-HGA16 hTAAR1, Fluo-8 calcium, beta-PEA response inhibition. inhibition, % at 3 µM. 2,400 compounds, 46% hits. AID 651951;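 active = inhibition above the run cutoff, the mean inhibition of all test compounds plus 3 SD, cut at about 49% in these data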;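 also: beta-PEA stimulus applied at its EC80; loss of beta-PEA calcium signal after compound pretreatment read as receptor desensitization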
Ga16 antag count: nonselective Ga16 antagonist in TAAR1 agonist counter-screen. shares compounds with TAAR1 agonist. CHO-Ga16 ATP-induced calcium, Fluo-8 fluorescence. inhibition, % at 3 µM. 2,400 compounds, 39% hits;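 active = inhibition above the plate's mean compound inhibition plus 3 SD, computed per plate, cut at about 22% in these data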
Numbers stand for hits; - = inactive; . = no result shown. Most compounds without a hit are left out; they make up all but 3.9% or so of the library.

SMILES	ANO1 block	ANO1 activ	CRFR2-BP ag	CRFBP-R2 block	TAAR1 antag	TAAR1 agonist	TAAR1 ag confirm	Ga16 ag counter	TAAR1 desensitize	Ga16 antag count
COc1cc(OC)c(OC)cc1CNCCc1cccc(F)c1	-	-	-	-	-	79	78	12	-	-
CC1(C)OC(c2ccccc2)=C/C(=C/C=C2C(=O)NC(=S)NC2=O)O1	-	.	144	-	109	111	79	72	105	100
CCCCN1C(=O)/C(=C/C=C/c2ccco2)C(=O)NC1=S	.	-	-	-	-	-	.	.	.	.
COc1ccc(CCNC(=O)c2c(N)n(CCN3CCOCC3)c3nc4ccccc4nc23)cc1	-	-	-	-	-	-	.	.	.	.
COc1ccc2nc(-c3ccc(CN4CCC(n5c(=O)[nH]c6cc(Cl)ccc65)CC4)cc3)c(-c3ccccc3)nc2c1	.	.	.	.	-	-	.	.	.	.
Nc1c(C(=O)NCCc2ccccc2)c2nc3ccccc3nc2n1CCN1CCOCC1	-	-	-	-	74	71	-	13	-	43
CC1CN1P(=O)(Oc1ccccc1)N1CC1C (stereo not given)	.	-	-	-	-	-	.	.	.	.
Oc1ccccc1CN(CCc1ccccc1)Cc1ccccc1	-	-	-	-	-	49	75	16	89	-
c1ccc2cc(CC3=NCCN3)ccc2c1	-	-	-	-	66	87	98	-	87	-
CCOc1ccc(NC(=O)c2c(C)nn(Cc3ccccc3)c2Cl)cc1	-	-	-	-	64	54	79	43	76	46
COc1cc(OC)c(OC)cc1CNCCc1ccc(OC)c(OC)c1	-	-	-	-	-	-	.	.	.	.
CN1C(=O)C(=CN2CCN(C(=O)c3ccco3)CC2)C(=O)N(C)C1=S	-	-	-	-	-	53	75	-	-	-
CCc1ccc(NC(=O)C(C)OC(=O)c2c(C)nn(Cc3ccccc3)c2Cl)cc1 (stereo not given)	-	-	-	-	-	-	.	.	.	.
COC(=O)c1ccc(CN2CCN(Cc3ccccc3)CC2)cc1	-	-	-	-	-	-	.	.	.	.
C=CCC1C(=O)NC(=S)NC1=O	-	-	-	-	-	-	.	.	.	.
CN1/C(=C\C=C2C(=O)NC(=S)NC2=O)C(C)(C)c2ccccc21	.	-	215	-	95	308	191	208	90	92
O=C1NC(=S)NC(=O)C1=Cc1cccc2cc3ccccc3cc12	.	-	-	-	-	-	.	.	.	.
COc1ccc(CNCCc2ccc(Cl)cc2)c(OC)c1OC	-	-	-	-	-	65	76	25	-	-
CCOC(=O)C1CCN(C=C2C(=O)N(C)C(=S)N(C)C2=O)CC1	-	-	-	-	-	-	.	.	.	.
COc1ccc(C(CNC(=O)c2ccc3c(c2)CCC3)N(C)C)cc1 (stereo not given)	-	-	-	-	-	-	.	.	.	.
CN1CN(c2ccccc2)C2(CCN(CCCSc3ccccc3NC(=O)/C=C/c3ccccc3)CC2)C1=O	.	-	95	-	102	122	125	97	107	97
N[C@@H]1C[C@H]1c1ccccc1	-	-	-	-	78	80	99	-	86	-
COC(=O)C1=CCCN(C)C1	-	-	-	-	-	54	88	-	57	-
O=C1C2CC=CCC2C(=O)N1SC(Cl)(Cl)Cl (stereo not given)	.	.	.	.	54	57	43	26	55	49
